{"data": "Assay results from different studies", "target": "SNF-related serine/threonine-protein kinase (SNRK, Homo sapiens, UniProt Q9NRH2)", "Residues used in one study (Q9NRH2 1-765)": "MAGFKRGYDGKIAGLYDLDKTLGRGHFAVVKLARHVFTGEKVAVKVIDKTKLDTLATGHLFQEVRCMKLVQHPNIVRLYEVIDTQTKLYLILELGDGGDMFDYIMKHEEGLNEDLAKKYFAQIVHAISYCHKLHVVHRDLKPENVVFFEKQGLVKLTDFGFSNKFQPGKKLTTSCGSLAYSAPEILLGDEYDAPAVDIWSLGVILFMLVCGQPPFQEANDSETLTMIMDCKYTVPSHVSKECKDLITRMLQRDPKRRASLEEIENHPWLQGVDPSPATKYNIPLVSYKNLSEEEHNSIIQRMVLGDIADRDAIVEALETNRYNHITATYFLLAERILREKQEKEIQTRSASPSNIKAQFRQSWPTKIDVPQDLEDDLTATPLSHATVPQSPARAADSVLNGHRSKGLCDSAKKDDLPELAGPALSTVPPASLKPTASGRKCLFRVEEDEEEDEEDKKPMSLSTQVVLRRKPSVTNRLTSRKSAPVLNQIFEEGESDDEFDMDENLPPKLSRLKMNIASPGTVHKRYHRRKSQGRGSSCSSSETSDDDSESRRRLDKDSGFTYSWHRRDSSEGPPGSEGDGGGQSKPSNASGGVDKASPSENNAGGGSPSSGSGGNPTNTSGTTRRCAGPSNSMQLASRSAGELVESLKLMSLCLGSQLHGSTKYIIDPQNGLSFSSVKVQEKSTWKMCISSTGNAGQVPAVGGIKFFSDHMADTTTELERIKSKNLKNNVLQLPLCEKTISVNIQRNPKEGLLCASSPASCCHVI"}
{"Structure (SMILES)": "CN(C)c1nccc(-c2cnn3ncccc23)n1", "read-out": "binding", "concentration": "1 µM", "remaining binding [%]": 100}
{"Structure (SMILES)": "COc1cnc(Nc2cccc(S(N)(=O)=O)c2)nc1N1CCN(c2ccccc2)C(=O)C1", "read-out": "binding", "technique": "competition with immobilised ligand", "concentration": "1 µM", "remaining binding [%]": 85}
{"Structure (SMILES)": "O=C(NCCCN1CCOCC1)c1ccc(Nc2ncc(Cl)c(-c3ccc(Cl)s3)n2)cc1", "read-out": "binding", "technique": "competition with immobilised ligand", "concentration": "1 µM", "remaining binding [%]": 100}
{"Structure (SMILES)": "c1cnn2ncc(-c3ccnc(N4CCC45COC5)n3)c2c1", "read-out": "binding", "concentration": "1 µM", "remaining binding [%]": 67}
{"Structure (SMILES)": "COc1ccc2c(c1)O[C@@H](c1ccc(OC)c(OC)c1)C[C@H]2NC(=O)C1(c2ccc3c(c2)OC(F)(F)O3)CC1", "read-out": "cell-free assay", "technique": "competition with immobilised ligand", "concentration": "1 µM", "remaining binding [%]": 90}
{"Structure (SMILES)": "O=C(NCCCN1CCOCC1)c1ccc(Nc2nccc(-c3cc4ccccc4s3)n2)cc1", "read-out": "binding", "technique": "competition with immobilised ligand", "concentration": "1 µM", "remaining binding [%]": 99}
{"Structure (SMILES)": "CN(C)c1nccc(-c2cnc3ncccn23)n1", "read-out": "binding", "concentration": "1 µM", "remaining binding [%]": 91}
{"Structure (SMILES)": "Nc1ncc2c(n1)-c1c([nH]c3ccc(C#CC4CC4)cc13)CCCC2", "read-out": "binding", "technique": "competition with immobilised ligand", "concentration": "1 µM", "remaining binding [%]": 88}
{"Structure (SMILES)": "N[C@@H]1CCN(c2nccc(-c3cnn4ncccc34)n2)C1", "read-out": "binding", "concentration": "1 µM", "remaining binding [%]": 100}
{"Structure (SMILES)": "O=C(NCC1CCOCC1)c1n[nH]cc1NC(=O)c1c(F)cccc1F", "read-out": "binding", "technique": "competition with immobilised ligand", "concentration": "1 µM", "remaining binding [%]": 84}
{"Structure (SMILES)": "CN(c1ccnc(CNc2nc(Nc3ccc4c(c3)CC(=O)N4)ncc2C(F)(F)F)n1)S(C)(=O)=O", "read-out": "cell-free assay", "technique": "competition with immobilised ligand", "concentration": "1 µM", "remaining binding [%]": 85}
{"Structure (SMILES)": "CN(C)c1ncc(F)c(-c2cnn3ncccc23)n1", "read-out": "binding", "concentration": "1 µM", "remaining binding [%]": 100}
{"Structure (SMILES)": "CS(=O)(=O)N1CCCC(NC(=O)[C@H](CCC2CCCCC2)NC(=O)c2ccc(CNc3ncnc4c3nnn4-c3ccccc3)cc2)C1 (stereo partly shown)", "read-out": "cell-free assay", "technique": "competition with immobilised ligand", "concentration": "0.1 µM", "remaining binding [%]": 81}
{"Structure (SMILES)": "C[C@H]1CCN(c2nccc(-c3cnn4ncccc34)n2)C1", "read-out": "binding", "concentration": "1 µM", "remaining binding [%]": 81}
{"Structure (SMILES)": "CS(=O)(=O)NCC[C@H](NC(=O)c1cncc2c1cnn2-c1ccc(F)cc1)c1ccnc(S(C)(=O)=O)c1", "read-out": "cell-free assay", "technique": "competition with immobilised ligand", "concentration": "1 µM", "remaining binding [%]": 100}
{"Structure (SMILES)": "Cc1cnc(Nc2ccc(C(=O)N3CCC(N4CCCC4)CC3)cc2)nc1-c1cc2ccccc2s1", "read-out": "binding", "technique": "competition with immobilised ligand", "concentration": "1 µM", "remaining binding [%]": 100}
{"Structure (SMILES)": "C=CC(=O)N1CCC(C(=O)NCC(=O)N2CCN(c3nc(-c4cnc(N)nc4C(F)F)nc(N4CCOCC4)n3)CC2)CC1", "read-out": "binding", "technique": "competition with immobilised ligand", "concentration": "1 µM", "remaining binding [%]": 99}
{"Structure (SMILES)": "O=C(Nc1cccnn1)N1CCC(=Cc2cccc(Oc3ccc(C(F)(F)F)cn3)c2)CC1", "read-out": "cell-free assay", "technique": "competition with immobilised ligand", "concentration": "1 µM", "remaining binding [%]": 100}
{"Structure (SMILES)": "c1cncc(-c2cccc(Nc3nccc(NC4CCCCC4)n3)c2)c1", "read-out": "binding", "technique": "competition with immobilised ligand", "concentration": "10 µM", "remaining binding [%]": 69}
{"Structure (SMILES)": "COc1cc(-c2cn(C3CCc4c(F)cccc4N(CC(F)(F)F)C3=O)nn2)ccc1-n1cnc(C)c1 (stereo not shown)", "read-out": "cell-free assay", "technique": "competition with immobilised ligand", "concentration": "1 µM", "remaining binding [%]": 100}
{"Structure (SMILES)": "CN(c1nccc(-c2cnn3ncccc23)n1)C1CC1", "read-out": "binding", "concentration": "1 µM", "remaining binding [%]": 100}
{"Structure (SMILES)": "FC(F)(F)Oc1cccc(-c2cnc3ccc(-c4ccncc4)nn23)c1", "read-out": "binding", "technique": "competition with immobilised ligand", "concentration": "5 µM", "remaining binding [%]": 71}
